Laboratory results: ChEMBL document CHEMBL1158541, “Water-soluble PDE4 inhibitors for the treatment of dry eye” (Bioorg Med Chem Lett, 2010)
Converted amounts (≈) assume the structure as drawn. The source made the active and inactive calls. The calls are words filed in the database; no cut-off is given here.

Columns and labels:
[1] = Inhibition of PDE4 expressed in HEK293 cells coexpressing cyclic nucleotide gated ion channel mutant assessed as inhibition of NECA-induced cAMP production treated 15 mins before NECA challenge measured after 45 mins by FLIPR assay; format: cell-based
[2] = molecular target: 3',5'-cyclic-AMP phosphodiesterase 4B (Homo sapiens, UniProt Q07343); assay: Inhibition of human His6-tagged PDE4B (152-487) expressed in Escherichia coli BL21 (DE3) after 1 hr
[3] = Solubility in 0.1 M phosphate buffer at pH 7.4 by shake-flask method; format: physicochemical
How it was run: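 Shake-flask solubility in 0.1 M phosphate buffer, pH 7.4.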

Oryctolagus cuniculus [4] = species: Oryctolagus cuniculus; assay: Antiinflammatory activity in rabbit assessed as inhibition of lacrimal gland inflammation-induced dry eye at 0.001 to 10 ug/ml bid for 4 days; format: functional, organism-based; details: Lachrymal gland, 0.01 to 10 ug/ml, in the assay text read “0.01 to 10 ug/ml” for “0.001 to 10 ug/ml”
How it was run: (§1)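 Rabbit dry eye induced by lacrimal gland inflammation. Compound given topically b.i.d. for 4 days. Read-out is corneal staining, scored as percent inhibition versus vehicle, with dexamethasone (100 µg/mL) as positive control. Statistics by ANOVA with Dunnett's post-test.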

Oryctolagus cuniculus [5] = species: Oryctolagus cuniculus; assay: Antiinflammatory activity in rabbit assessed as inhibition of lacrimal gland inflammation-induced dry eye at 10 ng/ml to 10 ug/ml bid for 4 days; format: functional, organism-based; details: Lachrymal gland; how it was run: as §1
Rattus norvegicus [6] = assay: Induction of tear secretion in rat at 10 ug/ml by topical administration after 10 mins by phenol red thread test; format: functional, organism-based
How it was run: (§2)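 Rats received compound topically, and tear secretion was measured 10 min later by phenol red thread test. Percent increase is relative to untreated animals, and significance is versus saline by ANOVA with Dunnett's post-test. Positive control was isoproterenol (10 µg/mL).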

Rattus norvegicus [7] = assay: Induction of tear secretion in rat at 100 ug/ml by topical administration after 10 mins by phenol red thread test; format: functional, organism-based; how it was run: as §2
[8] = Solubility in water; format: physicochemical
HEK293 = assay: Inhibition of PDE4 expressed in HEK293 cells coexpressing cyclic nucleotide gated ion channel mutant assessed as inhibition of NECA-induced cAMP production at 70 uM treated 15 mins before NECA challenge measured after 45 mins by FLIPR assay; format: cell-based

Chain of 3',5'-cyclic-AMP phosphodiesterase 4B (Q07343 whole entry): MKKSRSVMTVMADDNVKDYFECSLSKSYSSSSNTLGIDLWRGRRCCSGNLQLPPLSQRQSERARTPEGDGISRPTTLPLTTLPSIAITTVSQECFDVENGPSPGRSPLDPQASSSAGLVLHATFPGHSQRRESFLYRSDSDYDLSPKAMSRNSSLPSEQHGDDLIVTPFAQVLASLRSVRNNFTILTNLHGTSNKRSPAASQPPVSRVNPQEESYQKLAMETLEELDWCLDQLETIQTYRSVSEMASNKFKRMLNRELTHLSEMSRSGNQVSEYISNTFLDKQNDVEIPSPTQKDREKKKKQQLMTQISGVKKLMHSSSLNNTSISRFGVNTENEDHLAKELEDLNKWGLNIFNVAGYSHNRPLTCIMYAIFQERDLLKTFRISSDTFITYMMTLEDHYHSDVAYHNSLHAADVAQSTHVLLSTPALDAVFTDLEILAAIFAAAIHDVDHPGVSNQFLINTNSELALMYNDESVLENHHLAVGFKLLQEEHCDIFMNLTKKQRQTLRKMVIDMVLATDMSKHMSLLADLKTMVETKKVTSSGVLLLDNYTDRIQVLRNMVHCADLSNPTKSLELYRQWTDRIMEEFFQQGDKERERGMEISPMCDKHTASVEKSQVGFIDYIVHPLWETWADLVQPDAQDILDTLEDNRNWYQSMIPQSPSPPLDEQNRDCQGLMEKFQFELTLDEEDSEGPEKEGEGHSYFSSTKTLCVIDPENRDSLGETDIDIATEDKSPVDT

| SMILES | IC50 [1] | IC50 [2] | solubility thermodynamic [3] | other results |
| --- | --- | --- | --- | --- |
| COc1ccc2c(Nc3c(Cl)cncc3Cl)cc(=O)oc2c1OCCCCCCCCC(=O)O | 30 nM | 1 nM | 300 µg/mL (≈ 589 µM) | – |
| COc1ccc2c(Nc3c(Cl)cncc3Cl)cc(=O)oc2c1OCCCCC(=O)O | 730 nM | 43 nM | 500 µg/mL (≈ 1100 µM) | – |
| COc1ccc2c(Nc3c(Cl)cncc3Cl)cc(=O)oc2c1OCCCCN(C)C | 1820 nM | 45 nM | 1800 µg/mL (≈ 3980 µM) | Activity (Oryctolagus cuniculus [4]): Active; Activity (Oryctolagus cuniculus [5]): Active; Activity (Rattus norvegicus [6]): Active; Activity (Rattus norvegicus [7]): Active |
| COc1ccc2c(Nc3c(Cl)cncc3Cl)cc(=O)oc2c1OCC(=O)O | 5350 nM | 1180 nM | – | – |
| O=C(Nc1c(Cl)cncc1Cl)c1ccc(OC(F)F)c(OCC2CC2)c1 [ROFLUMILAST] | 1 nM | – | – | – |
| COc1ccc2c(Nc3c(Cl)cncc3Cl)cc(=O)oc2c1OCCCCCCC(=O)O | 120 nM | 2 nM | 1400 µg/mL (≈ 2910 µM) | solubility [8]: 1400 µg/mL (≈ 2910 µM) |
| COc1ccc2c(Nc3c(Cl)cncc3Cl)cc(=O)oc2c1OCCCCCC(=O)O | 280 nM | 17 nM | 900 µg/mL (≈ 1930 µM) | solubility [8]: 900 µg/mL (≈ 1930 µM) |
| COc1ccc(C(=O)Nc2c(Cl)cncc2Cl)cc1OC1CCCC1 | 13 nM | – | – | – |
| COc1ccc2c(Nc3c(Cl)cncc3Cl)cc(=O)oc2c1OCCCCCCCC(=O)O | 40 nM | 2 nM | 300 µg/mL (≈ 606 µM) | – |
| COc1ccc2c(Nc3c(Cl)cncc3Cl)cc(=O)oc2c1OCCCCCCN(C)C | 180 nM | 5 nM | – | – |
| COc1ccc2c(Nc3c(Cl)cncc3Cl)ccnc2c1OC1CCCC1 | 8200 nM | 3300 nM | – | – |
| COc1ccc2c(Nc3c(Cl)cncc3Cl)cc(=O)oc2c1OCCCN(C)C | > 30000 nM | 670 nM | – | – |
| COc1ccc2c(Nc3c(Cl)cncc3Cl)coc2c1OC1CCCC1 | > 30000 nM | 16000 nM | – | – |
| COc1ccc2c(c1OC1CCCC1)OCCC2Nc1c(Cl)cncc1Cl (stereo not given) | > 30000 nM | > 30000 nM | – | – |
| COc1ccc2c(Nc3c(Cl)cncc3Cl)cc(=O)oc2c1OC1CCCC1 | 28 nM | – | 0.3 µg/mL (≈ 0.712 µM) | – |
| COc1ccc2c(Nc3c(Cl)cncc3Cl)cc(=O)oc2c1OCCCCCN(C)C | 660 nM | 21 nM | 60 µg/mL (≈ 129 µM) | – |
| COc1ccc2c(Nc3c(Cl)cncc3Cl)cc(=O)oc2c1OCCCC(=O)O | 890 nM | 80 nM | – | – |
| COc1ccc2c(Nc3c(Cl)cncc3Cl)cc(=O)oc2c1OCCCCCCCN(C)C | 150 nM | 3 nM | – | – |
| COc1ccc2c(Nc3c(Cl)cncc3Cl)ncnc2c1OC1CCCC1 | 10000 nM | 2300 nM | – | – |
| COc1ccc2c(Nc3c(Cl)cncc3Cl)cc(=O)oc2c1OCCCCCCCCN(C)C | 150 nM | 2 nM | – | – |
| COc1ccc2c(Nc3c(Cl)cncc3Cl)nncc2c1OC1CCCC1 | 1100 nM | 400 nM | – | – |
| COc1ccc2c(Nc3c(Cl)cncc3Cl)nccc2c1OC1CCCC1 | – | 500 nM | – | inhibition (HEK293): inactive |
